Experimental data: ChEMBL document CHEMBL1157144, “Novel 16-membered macrolides modified at C-12 and C-13 positions of midecamycin A1 and miokamycin. Part 1: Synthesis and evaluation of 12,13-carbamate and 12-arylalkylamino-13-hydroxy analogues” (2008)
In brackets after ≈: the same amount, converted by molar mass.

Tests used:
Assay type in all cases: functional
Staphylococcus aureus [1] = test: Antibacterial activity against standard Staphylococcus aureus after 20 hrs by agar dilution method
In short: (§1)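 Agar dilution MIC. The inoculum came from a seed culture in Sensitivity test broth. A 5 µl portion of a cell suspension of about 10^6 CFU/ml was inoculated onto Sensitivity disk agar supplemented with 5% horse blood. Plates were incubated at 37 °C for 20 h, then MIC was read.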

Staphylococcus aureus [2] = test: Antibacterial activity against susceptible Staphylococcus aureus after 20 hrs by agar dilution method; in short: as §1
Staphylococcus aureus [3] = test: Antibacterial activity against ermA-constitutive resistant Staphylococcus aureus after 20 hrs by agar dilution method; in short: as §1
Staphylococcus aureus [4] = test: Antibacterial activity against ermB-inducible resistant Staphylococcus aureus after 20 hrs by agar dilution method; in short: as §1
Staphylococcus aureus [5] = test: Antibacterial activity against ermC-inducible resistant Staphylococcus aureus after 20 hrs by agar dilution method; in short: as §1
Streptococcus pneumoniae [6] = test: Antibacterial activity against susceptible Streptococcus pneumoniae after 20 hrs by agar dilution method
In short: (§2)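 MIC by agar dilution. Strains grown on blood agar plates for seed culture. About 5 µl of a suspension of roughly 10^6 CFU/ml spotted onto Sensitivity disk agar with 5% horse blood. Plates incubated at 37 °C for 20 h, then MIC read.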

Streptococcus pneumoniae [7] = test: Antibacterial activity against ermB-constitutive resistant Streptococcus pneumoniae after 20 hrs by agar dilution method
In short: (§3)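 Agar dilution MIC. Streptococcal strains were pre-cultured on blood agar plates. A 5 µl portion of a cell suspension of about 10^6 CFU/ml was inoculated onto Sensitivity disk agar supplemented with 5% horse blood. Plates were incubated at 37 °C for 20 h, then MIC was read.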

Streptococcus pneumoniae [8] = test: Antibacterial activity against ermB-inducible resistant Streptococcus pneumoniae after 20 hrs by agar dilution method; in short: as §3
Streptococcus pneumoniae [9] = test: Antibacterial activity against mefE efflux-resistant Streptococcus pneumoniae after 20 hrs by agar dilution method; in short: as §3
Streptococcus pyogenes [10] = test: Antibacterial activity against ermB-constitutive resistant Streptococcus pyogenes after 20 hrs by agar dilution method; in short: as §3
Streptococcus pyogenes [11] = test: Antibacterial activity against mefE efflux-resistant Streptococcus pyogenes after 20 hrs by agar dilution method; in short: as §3
Moraxella catarrhalis = test: Antibacterial activity against standard Moraxella catarrhalis after 20 hrs by agar dilution method; in short: as §2
Haemophilus influenzae [12] = test: Antibacterial activity against standard Haemophilus influenzae after 20 hrs by agar dilution method; in short: as §2
Haemophilus influenzae [13] = test: Antibacterial activity against susceptible Haemophilus influenzae after 20 hrs by agar dilution method; in short: as §2
Streptococcus pyogenes [14] = test: Antibacterial activity against standard Streptococcus pyogenes after 20 hrs by agar dilution method; in short: as §2

Structure (SMILES)	MIC (Staphylococcus aureus [1]) [µg/mL]	MIC (Staphylococcus aureus [2]) [µg/mL]	MIC (Staphylococcus aureus [3]) [µg/mL]	MIC (Staphylococcus aureus [4]) [µg/mL]	MIC (Staphylococcus aureus [5]) [µg/mL]	MIC (Streptococcus pneumoniae [6]) [µg/mL]	MIC (Streptococcus pneumoniae [7]) [µg/mL]	MIC (Streptococcus pneumoniae [8]) [µg/mL]	MIC (Streptococcus pneumoniae [9]) [µg/mL]	MIC (Streptococcus pyogenes [10]) [µg/mL]	MIC (Streptococcus pyogenes [11]) [µg/mL]	MIC (Moraxella catarrhalis) [µg/mL]	MIC (Haemophilus influenzae [12]) [µg/mL]	MIC (Haemophilus influenzae [13]) [µg/mL]	MIC (Streptococcus pyogenes [14]) [µg/mL]
CCC(=O)O[C@@H]1CC(=O)O[C@H](C)C[C@H](O)[C@H](N(C)CCc2ccccc2)/C=C/[C@H](OC(C)=O)[C@H](C)C[C@H](CC=O)[C@H](O[C@@H]2O[C@H](C)[C@@H](O[C@H]3C[C@@](C)(O)[C@@H](OC(=O)CC)[C@H](C)O3)[C@H](N(C)C)[C@H]2O)[C@H]1OC	0.39 (≈ 0.387 µM)	0.39 (≈ 0.387 µM)	> 100	0.78 (≈ 0.774 µM)	0.39 (≈ 0.387 µM)	0.1 (≈ 0.0993 µM)	> 100	25 (≈ 24.8 µM)	0.1 (≈ 0.0993 µM)	> 100	0.2 (≈ 0.199 µM)	0.39 (≈ 0.387 µM)	1.56 (≈ 1.55 µM)	25 (≈ 24.8 µM)	–
CCC(=O)O[C@@H]1CC(=O)O[C@H](C)C[C@H](O)[C@H](N(C)CCCCCCCc2ccccc2)/C=C/[C@H](OC(C)=O)[C@H](C)C[C@H](CC=O)[C@H](O[C@@H]2O[C@H](C)[C@@H](O[C@H]3C[C@@](C)(O)[C@@H](OC(=O)CC)[C@H](C)O3)[C@H](N(C)C)[C@H]2O)[C@H]1OC	1.56 (≈ 1.45 µM)	0.78 (≈ 0.724 µM)	100 (≈ 92.8 µM)	0.78 (≈ 0.724 µM)	1.56 (≈ 1.45 µM)	0.39 (≈ 0.362 µM)	25 (≈ 23.2 µM)	12.5 (≈ 11.6 µM)	0.39 (≈ 0.362 µM)	25 (≈ 23.2 µM)	0.78 (≈ 0.724 µM)	3.13 (≈ 2.91 µM)	12.5 (≈ 11.6 µM)	25 (≈ 23.2 µM)	0.39 (≈ 0.362 µM)
CCC(=O)O[C@@H]1CC(=O)O[C@H](C)C[C@H](O)[C@H](N(C)CCCc2ccnc3ccccc23)/C=C/[C@H](OC(C)=O)[C@H](C)C[C@H](CC=O)[C@H](O[C@@H]2O[C@H](C)[C@@H](O)[C@H](N(C)C)[C@H]2O)[C@H]1OC	0.2 (≈ 0.229 µM)	0.39 (≈ 0.447 µM)	> 50	0.39 (≈ 0.447 µM)	0.39 (≈ 0.447 µM)	0.025 (≈ 0.0287 µM)	> 50	12.5 (≈ 14.3 µM)	0.1 (≈ 0.115 µM)	> 50	1.56 (≈ 1.79 µM)	0.05 (≈ 0.0573 µM)	0.39 (≈ 0.447 µM)	1.56 (≈ 1.79 µM)	0.1 (≈ 0.115 µM)
CCC(=O)O[C@@H]1CC(=O)O[C@H](C)C[C@H](O)[C@H](N(C)CCCc2ccccc2)/C=C/[C@H](OC(C)=O)[C@H](C)C[C@H](CC=O)[C@H](O[C@@H]2O[C@H](C)[C@@H](O[C@H]3C[C@@](C)(O)[C@@H](OC(=O)CC)[C@H](C)O3)[C@H](N(C)C)[C@H]2O)[C@H]1OC	0.2 (≈ 0.196 µM)	0.2 (≈ 0.196 µM)	> 100	0.2 (≈ 0.196 µM)	0.2 (≈ 0.196 µM)	0.05 (≈ 0.049 µM)	> 100	12.5 (≈ 12.2 µM)	0.1 (≈ 0.0979 µM)	100 (≈ 97.9 µM)	0.1 (≈ 0.0979 µM)	0.39 (≈ 0.382 µM)	1.56 (≈ 1.53 µM)	25 (≈ 24.5 µM)	–
CCC(=O)O[C@@H]1CC(=O)O[C@H](C)C[C@@H]2OC(=O)N(CCCc3ccccc3)[C@@H]2/C=C/[C@H](OC(C)=O)[C@H](C)C[C@H](CC=O)[C@H](O[C@@H]2O[C@H](C)[C@@H](O[C@H]3C[C@@](C)(O)[C@@H](OC(=O)CC)[C@H](C)O3)[C@H](N(C)C)[C@H]2O)[C@H]1OC	0.78 (≈ 0.755 µM)	0.78 (≈ 0.755 µM)	> 100	1.56 (≈ 1.51 µM)	0.78 (≈ 0.755 µM)	0.2 (≈ 0.194 µM)	> 100	> 100	0.2 (≈ 0.194 µM)	> 100	0.2 (≈ 0.194 µM)	1.56 (≈ 1.51 µM)	6.25 (≈ 6.05 µM)	100 (≈ 96.8 µM)	–
CCC(=O)O[C@@H]1CC(=O)O[C@H](C)C[C@H](O)[C@H](N(C)CCCc2ccncc2)/C=C/[C@H](OC(C)=O)[C@H](C)C[C@H](CC=O)[C@H](O[C@@H]2O[C@H](C)[C@@H](O[C@H]3C[C@@](C)(O)[C@@H](OC(=O)CC)[C@H](C)O3)[C@H](N(C)C)[C@H]2O)[C@H]1OC	0.2 (≈ 0.196 µM)	0.2 (≈ 0.196 µM)	> 100	0.2 (≈ 0.196 µM)	0.39 (≈ 0.382 µM)	0.05 (≈ 0.0489 µM)	> 100	> 100	0.1 (≈ 0.0978 µM)	> 100	0.1 (≈ 0.0978 µM)	0.78 (≈ 0.763 µM)	1.56 (≈ 1.53 µM)	12.5 (≈ 12.2 µM)	–
CCC(=O)O[C@@H]1CC(=O)O[C@H](C)C[C@@H]2OC(=O)N[C@@H]2/C=C/[C@H](OC(C)=O)[C@H](C)C[C@H](CC=O)[C@H](O[C@@H]2O[C@H](C)[C@@H](O[C@H]3C[C@@](C)(O)[C@@H](OC(=O)CC)[C@H](C)O3)[C@H](N(C)C)[C@H]2O)[C@H]1OC	0.39 (≈ 0.426 µM)	0.39 (≈ 0.426 µM)	> 100	0.39 (≈ 0.426 µM)	0.78 (≈ 0.852 µM)	0.2 (≈ 0.219 µM)	> 100	> 100	0.2 (≈ 0.219 µM)	> 100	0.2 (≈ 0.219 µM)	0.39 (≈ 0.426 µM)	0.78 (≈ 0.852 µM)	6.25 (≈ 6.83 µM)	–
